Measured values: ChEMBL document CHEMBL3132796 (Medchemcomm, 2013)
Each block holds one compound with its values, some of them ahead of it. Calls of active or inactive are those of the source. No cut-off for these calls is given here.

Assays:
[1] = Decrease of SK1 expression in human PAMSC cells at 100 nM after 24 hrs by Western blot analysis in presence of proteasomal inhibitor MG132; format: functional, cell-based
[2] = Decrease of SK1 expression in human PAMSC cells at 100 nM after 24 hrs by Western blot analysis; format: functional, cell-based
[3] = tested on: PAMSC; settings: Homo sapiens, 10 to 100 nM
[4] = target: T1, Sphingosine kinase 2 (Homo sapiens) (UniProt Q9NRA0); settings: 1.5 uM
T1 sequence (whole entry): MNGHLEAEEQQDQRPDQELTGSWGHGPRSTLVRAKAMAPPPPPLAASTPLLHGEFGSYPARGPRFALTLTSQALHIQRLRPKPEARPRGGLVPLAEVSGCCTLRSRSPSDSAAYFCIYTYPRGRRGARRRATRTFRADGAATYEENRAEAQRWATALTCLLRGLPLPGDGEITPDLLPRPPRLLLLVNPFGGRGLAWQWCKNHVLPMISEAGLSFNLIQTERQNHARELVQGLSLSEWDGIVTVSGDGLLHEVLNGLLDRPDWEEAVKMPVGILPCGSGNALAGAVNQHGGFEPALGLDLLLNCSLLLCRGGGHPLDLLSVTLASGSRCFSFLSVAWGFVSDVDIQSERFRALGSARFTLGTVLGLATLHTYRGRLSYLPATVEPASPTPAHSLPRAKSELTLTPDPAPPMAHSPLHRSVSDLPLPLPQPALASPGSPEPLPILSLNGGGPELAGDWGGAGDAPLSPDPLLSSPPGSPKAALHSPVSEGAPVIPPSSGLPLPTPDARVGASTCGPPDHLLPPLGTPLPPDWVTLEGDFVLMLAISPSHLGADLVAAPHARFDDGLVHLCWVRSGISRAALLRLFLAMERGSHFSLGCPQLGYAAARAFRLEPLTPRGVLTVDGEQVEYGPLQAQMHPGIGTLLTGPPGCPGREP

[5] = target: T1, Sphingosine kinase 2 (Homo sapiens); settings: 50 uM
[6] = tested on: PAMSC; test: Inhibition of DNA synthesis in human PAMSC cells assessed as [3H]-thymidine incorporation into DNA at 300 nM after 24 hrs; format: functional, cell-based
In short: (§1)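 Pulmonary arterial smooth muscle cells were grown to 60% confluency and quiesced 24 h in basal medium with 0.1% eFCS. They were then treated with inhibitor in DMSO (vehicle 0.1% DMSO) for 48 h in complete medium, with [3H]-thymidine (0.25 µCi/mL) added for the final 24 h. Cells were washed with TCA, solubilised in SDS/NaOH and counted by scintillation. Each concentration was run in triplicate.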

[7] = target: T1, Sphingosine kinase 2 (Homo sapiens); test: Activity at purified SK2 (unknown origin) using ATP at 250 uM relative to control
[8] = target: T1, Sphingosine kinase 2 (Homo sapiens); test: Inhibition of purified SK2 (unknown origin) using sphingosine and [gamma-32P]ATP as substrate at 50 uM after 30 mins relative to control
In short: (§2)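 Buffer: 20 mM Tris pH 7.4 with EDTA, phosphatase and protease inhibitors, 20% glycerol and 400 mM KCl. Inhibitors were added in DMSO; control was 5% v/v DMSO.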

[9] = Decrease of SK1 expression in human PAMSC cells at 10 uM after 24 hrs by Western blot analysis; format: functional, cell-based
[10] = target: T2, Sphingosine kinase 1 (Homo sapiens, UniProt Q9NYA1); test: Inhibition of recombinant SK1 (unknown origin) using sphingosine and [gamma-32P]ATP as substrate after 30 mins
T2 sequence (Q9NYA1 whole entry): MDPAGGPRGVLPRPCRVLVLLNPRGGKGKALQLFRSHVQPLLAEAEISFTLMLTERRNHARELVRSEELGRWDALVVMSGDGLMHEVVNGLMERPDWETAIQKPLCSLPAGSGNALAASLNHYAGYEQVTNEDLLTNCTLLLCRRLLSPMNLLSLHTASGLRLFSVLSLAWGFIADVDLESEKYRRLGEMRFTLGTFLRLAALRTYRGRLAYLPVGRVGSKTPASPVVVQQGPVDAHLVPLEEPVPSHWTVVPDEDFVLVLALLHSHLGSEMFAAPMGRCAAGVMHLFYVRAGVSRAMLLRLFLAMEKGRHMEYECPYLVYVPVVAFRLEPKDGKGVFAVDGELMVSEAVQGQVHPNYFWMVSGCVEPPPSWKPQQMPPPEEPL

[11] = target: T3, Sphingosine kinase 2 (Homo sapiens, UniProt Q9NRA0); test: Inhibition of purified SK2 (unknown origin) using sphingosine and [gamma-32P]ATP as substrate after 30 mins; in short: as §2
T3 sequence (Q9NRA0 whole entry): T1 sequence (whole entry)

[12] = target: T2, Sphingosine kinase 1; test: Activity at recombinant SK1 (unknown origin) using ATP at 250 uM relative to control
[13] = tested on: PAMSC; test: Inhibition of DNA synthesis in human PAMSC cells assessed as [3H]-thymidine incorporation into DNA at 100 nM to 1 uM after 24 hrs; format: functional, cell-based; in short: as §1
[14] = Decrease of SK1 expression in human PAMSC cells at 10 uM after 24 hrs by Western blot analysis in presence of proteasomal inhibitor MG132; format: functional, cell-based
[15] = target: T3, Sphingosine kinase 2; test: Inhibition of SK2 (unknown origin)
In short: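 Purified SK2 (37 ng) run 30 min at 30 °C with 10 µM sphingosine complexed to fatty-acid-free BSA (0.2 mg/mL final) and 250 µM [γ-32P]ATP in 10 mM MgCl2. Buffer: 20 mM Tris pH 7.4 with phosphatase/protease inhibitors and 400 mM KCl. Inhibitor added in DMSO; control 5% v/v DMSO. Sphingosine level matches the SK2 Km.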

Compound: Cc1cc(CS(=O)(=O)c2ccccc2)cc(OCc2ccc(CN3CCC[C@@H]3CO)cc2)c1
Activity [1]: inactive | Activity [2]: Active | inhibition [3]: inactive

inhibition [4]: 73.4% | inhibition [5]: Active
Compound: CCCCCCCCCCCCc1ccc(C(=O)N2CCC[C@H]2C(=N)N)cc1
inhibition [6]: inactive

Activity [7]: Active | inhibition [8]: 80% | IC50 [10]: 69 µM | IC50 [11]: 21.8 µM
Compound: CCCCCCCCCCCCCCC[C@@H](O)[C@H](CO)NC(=S)Nc1cccc(C(F)(F)F)c1
Activity [9]: inactive

Activity [7]: Active | inhibition [8]: Active | Activity [12]: Active
Compound: CCCCCCCCCCCCCCC[C@@H](O)[C@H](CO)NC(=S)Nc1cccc(F)c1

Activity [7]: Active | Activity [12]: Active
Compound: CCCCCCCCCCCCC/C=C\[C@@H](O)[C@@H](N)CO

IC50 [10]: 7.1 µM | IC50 [11]: 766 µM
Compound: CCCCCCCCCCCCCCC[C@@H](O)[C@H](C)N
Activity [13]: Active | Activity [9]: Active | Activity [14]: inactive

Activity [12]: Active
Compound: CCCCCCCCCCCCCCC[C@@H](O)[C@H](C)[N+](C)(C)C

Ki [15]: 10 µM
Compound: O=C(NCc1ccncc1)C12CC3CC(C1)CC(c1ccc(Cl)cc1)(C3)C2 [ABC-294640]

inhibition [8]: 64.5%
Compound: CCCCCCCCCCCCCC[C@@H](O)[C@@H](O)[C@H](CO)NC(=S)Nc1ccc(F)cc1

inhibition [8]: Active
Compound: CCCCCCCCCCCCC/C=C/[C@@H](O)[C@H](CO)NC(=S)Nc1ccc(C(F)(F)F)cc1

inhibition [8]: 53.9%
Compound: CCCCCCCCCCCCCC[C@@H](O)[C@@H](O)[C@H](CO)NC(=O)Nc1ccc(C(F)(F)F)cc1

IC50 [10]: 27.8 µM | IC50 [11]: 300 µM
Compound: CCCCCCCCCCCCCCOCC(O)[C@H](C)N(C)C (single isomer, unassigned)

inhibition [8]: 79.2%
Compound: CCCCCCCCCCCCC/C=C/[C@@H](O)[C@H](CO)NC(=S)Nc1ccc(F)cc1

Activity [12]: Active
Compound: CCCCCCCCCCCCCC[C@H]1OC[C@H](NC(=S)Nc2c(F)c(F)c(F)c(F)c2F)[C@@H]1O
